One block for each compound: values may come before it. The source made the active and inactive calls. The calls are words filed in the database; no cut-off is given here.
Assays:
[1] = target: Plasmepsin II (Plasmodium falciparum) (UniProt P46925); assay: Inhibition of Plasmodium falciparum plasmepsin-2 after 60 mins by fluorescence assay
[2] = system: Plasmodium falciparum; assay: Antimalarial activity against chloroquine-sensitive Plasmodium falciparum 3D7 infected in […] after 72 hrs by SYBR Green I-based fluorescence method; assay type: functional, organism-based; conditions: for IC50: 3D7, 72 h
[3] = target: Plasmepsin V (Plasmodium falciparum (isolate 3D7)) (UniProt Q8I6Z5); assay: Inhibition of Plasmodium falciparum […] plasmepsin-5 using DABCYL-GNKRTLAQKQG-EDANS as substrate measured every 15 mins of 75 mins by fluorescence assay
Sequence of Plasmepsin V (Plasmodium falciparum (isolate 3D7)) (Q8I6Z5 whole entry, looked up): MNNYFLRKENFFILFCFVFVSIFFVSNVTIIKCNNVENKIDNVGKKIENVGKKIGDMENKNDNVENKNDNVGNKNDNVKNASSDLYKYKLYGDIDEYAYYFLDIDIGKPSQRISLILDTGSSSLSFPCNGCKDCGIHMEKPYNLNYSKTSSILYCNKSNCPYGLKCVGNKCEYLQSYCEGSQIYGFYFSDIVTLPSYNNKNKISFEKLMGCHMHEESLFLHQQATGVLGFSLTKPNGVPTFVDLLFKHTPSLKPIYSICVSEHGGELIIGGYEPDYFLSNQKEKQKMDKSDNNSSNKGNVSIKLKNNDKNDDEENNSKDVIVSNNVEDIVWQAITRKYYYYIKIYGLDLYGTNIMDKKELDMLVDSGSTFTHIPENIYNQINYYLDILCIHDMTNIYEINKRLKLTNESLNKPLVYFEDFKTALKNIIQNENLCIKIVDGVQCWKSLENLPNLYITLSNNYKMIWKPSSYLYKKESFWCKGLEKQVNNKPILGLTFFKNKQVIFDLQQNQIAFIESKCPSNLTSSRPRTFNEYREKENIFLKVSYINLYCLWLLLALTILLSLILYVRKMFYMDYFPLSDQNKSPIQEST

[4] = system: Plasmodium chabaudi; assay: Antimalarial activity against Plasmodium chabaudi ASS infected in NIH mouse assessed as inhibition of parasitemia at 4.5 mg/kg, po qd for 4 days; assay type: functional; conditions: 96 h
Outline: (§1)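 Mice infected with P. chabaudi were given oral doses once daily for four days, starting four hours after infection. Parasitemia was read on Day 4 postinoculation and expressed as percent inhibition of parasitemia.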

[5] = target: T1, Cytochrome P450 1A2 (Homo sapiens, UniProt P05177); assay: Inhibition of human recombinant CYP1A2 after 30 mins; assay type: ADME; conditions: recombinant enzyme, 0.5 h
T1 sequence (P05177 whole entry): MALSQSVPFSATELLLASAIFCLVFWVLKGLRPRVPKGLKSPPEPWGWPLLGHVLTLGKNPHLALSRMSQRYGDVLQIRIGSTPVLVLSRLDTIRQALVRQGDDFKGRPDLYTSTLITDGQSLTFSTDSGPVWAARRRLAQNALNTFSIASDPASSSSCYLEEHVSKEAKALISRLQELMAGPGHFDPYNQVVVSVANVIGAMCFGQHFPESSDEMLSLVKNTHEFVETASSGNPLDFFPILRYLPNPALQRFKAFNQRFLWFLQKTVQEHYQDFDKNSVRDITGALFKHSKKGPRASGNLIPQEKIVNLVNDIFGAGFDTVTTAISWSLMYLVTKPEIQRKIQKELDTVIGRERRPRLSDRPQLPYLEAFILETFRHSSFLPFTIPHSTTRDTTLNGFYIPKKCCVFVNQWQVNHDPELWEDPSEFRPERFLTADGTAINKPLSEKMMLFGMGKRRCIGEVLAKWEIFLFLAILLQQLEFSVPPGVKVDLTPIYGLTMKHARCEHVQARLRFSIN

[6] = system: Plasmodium chabaudi; assay: Antimalarial activity against Plasmodium chabaudi ASS infected in NIH mouse assessed as inhibition of parasitemia at 100 mg/kg, po qd for 4 days; assay type: functional; conditions: 96 h; outline: as §1
[7] = system: HepG2; assay: Cytotoxicity against human HepG2 cells after 72 hrs; assay type: cell-based; conditions: hepg2, 72 h
[8] = target: Cytochrome P450 2D6 (Homo sapiens, UniProt P10635); assay: Inhibition of human recombinant CYP2D6 after 30 mins; assay type: ADME; conditions: recombinant enzyme, 0.5 h
Sequence of Cytochrome P450 2D6 (P10635 whole entry): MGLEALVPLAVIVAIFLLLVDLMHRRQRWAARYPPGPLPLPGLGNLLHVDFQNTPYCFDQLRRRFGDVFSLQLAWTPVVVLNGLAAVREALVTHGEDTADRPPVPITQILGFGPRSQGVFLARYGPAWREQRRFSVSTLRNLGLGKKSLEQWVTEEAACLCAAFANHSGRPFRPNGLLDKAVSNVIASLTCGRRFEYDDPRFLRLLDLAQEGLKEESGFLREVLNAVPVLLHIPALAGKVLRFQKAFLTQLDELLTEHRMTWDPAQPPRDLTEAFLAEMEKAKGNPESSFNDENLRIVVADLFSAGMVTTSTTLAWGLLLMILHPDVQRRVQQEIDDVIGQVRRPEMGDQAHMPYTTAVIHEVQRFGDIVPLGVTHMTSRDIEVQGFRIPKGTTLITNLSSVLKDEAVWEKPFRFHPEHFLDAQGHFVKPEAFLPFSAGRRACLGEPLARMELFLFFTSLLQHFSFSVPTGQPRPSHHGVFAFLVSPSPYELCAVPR

[9] = target: Cytochrome P450 3A4 (Homo sapiens, UniProt P08684); assay: Inhibition of human recombinant CYP3A4 after 30 mins; assay type: ADME; conditions: recombinant enzyme, 0.5 h
Sequence of Cytochrome P450 3A4 (P08684 whole entry): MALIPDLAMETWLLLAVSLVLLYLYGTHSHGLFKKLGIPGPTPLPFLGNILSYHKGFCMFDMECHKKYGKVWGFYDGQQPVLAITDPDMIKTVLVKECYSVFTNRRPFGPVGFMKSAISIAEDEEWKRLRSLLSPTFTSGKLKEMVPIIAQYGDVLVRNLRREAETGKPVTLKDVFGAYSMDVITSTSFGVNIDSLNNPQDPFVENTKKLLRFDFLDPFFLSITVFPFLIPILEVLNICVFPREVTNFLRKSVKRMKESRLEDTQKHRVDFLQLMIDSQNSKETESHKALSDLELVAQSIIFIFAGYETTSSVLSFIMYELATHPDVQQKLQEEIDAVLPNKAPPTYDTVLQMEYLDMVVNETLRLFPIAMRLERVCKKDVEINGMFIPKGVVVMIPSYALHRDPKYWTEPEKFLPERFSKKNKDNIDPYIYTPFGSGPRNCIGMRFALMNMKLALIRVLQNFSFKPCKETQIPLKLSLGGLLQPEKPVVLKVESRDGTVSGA

[10] = target: Cytochrome P450 2C19 (Homo sapiens, UniProt P33261); assay: Inhibition of human recombinant CYP2C19 after 30 mins; assay type: ADME; conditions: recombinant enzyme, 0.5 h
Sequence of Cytochrome P450 2C19 (P33261 whole entry): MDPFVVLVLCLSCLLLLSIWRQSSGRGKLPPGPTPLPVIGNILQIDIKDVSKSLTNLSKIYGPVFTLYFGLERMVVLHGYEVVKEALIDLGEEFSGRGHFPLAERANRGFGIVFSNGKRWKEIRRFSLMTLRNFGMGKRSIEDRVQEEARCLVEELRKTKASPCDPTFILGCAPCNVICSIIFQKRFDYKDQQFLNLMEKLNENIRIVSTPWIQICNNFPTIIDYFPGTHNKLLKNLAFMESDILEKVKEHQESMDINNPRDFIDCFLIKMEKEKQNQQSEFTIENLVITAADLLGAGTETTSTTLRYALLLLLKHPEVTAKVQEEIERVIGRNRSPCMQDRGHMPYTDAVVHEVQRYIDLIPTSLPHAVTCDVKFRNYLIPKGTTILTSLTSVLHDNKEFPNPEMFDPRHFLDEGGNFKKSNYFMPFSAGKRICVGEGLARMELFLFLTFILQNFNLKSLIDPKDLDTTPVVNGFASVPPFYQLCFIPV

[11] = Plasma concentration in Plasmodium chabaudi ASS infected NIH mouse at 100 mg/kg, po qd measured 1 hr after post last dose on day 3; assay type: ADME, organism-based; design: dose 100 mg/kg, route oral
Outline: (§2)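 P. chabaudi-infected mice were dosed orally once daily for four days, starting four hours post-infection. Plasma compound levels were measured at 1, 6 and 24 h after the last dose on Day 3.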

[12] = target: Cytochrome P450 2C9 (Homo sapiens, UniProt P11712); assay: Inhibition of human recombinant CYP2C9 after 30 mins; assay type: ADME; conditions: recombinant enzyme, 0.5 h
Sequence of Cytochrome P450 2C9 (P11712 whole entry): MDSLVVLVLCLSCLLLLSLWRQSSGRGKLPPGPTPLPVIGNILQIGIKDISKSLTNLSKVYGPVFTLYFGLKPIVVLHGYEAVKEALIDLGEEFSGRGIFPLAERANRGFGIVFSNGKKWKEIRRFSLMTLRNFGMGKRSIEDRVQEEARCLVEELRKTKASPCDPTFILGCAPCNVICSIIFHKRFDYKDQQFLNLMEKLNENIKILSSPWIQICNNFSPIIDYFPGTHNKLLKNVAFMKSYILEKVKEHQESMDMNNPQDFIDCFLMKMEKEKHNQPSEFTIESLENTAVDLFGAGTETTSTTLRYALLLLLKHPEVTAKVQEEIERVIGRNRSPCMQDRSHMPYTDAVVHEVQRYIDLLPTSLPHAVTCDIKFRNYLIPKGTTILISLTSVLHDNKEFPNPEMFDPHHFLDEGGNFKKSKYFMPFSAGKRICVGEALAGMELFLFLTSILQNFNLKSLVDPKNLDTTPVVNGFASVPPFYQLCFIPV

[13] = Plasma concentration in Plasmodium chabaudi ASS infected NIH mouse at 100 mg/kg, po qd measured 24 hrs after post last dose on day 3; assay type: ADME, organism-based; design: dose 100 mg/kg, route oral; outline: as §2
[14] = system: Plasmodium falciparum; assay: Antimalarial activity against chloroquine-sensitive Plasmodium falciparum 3D7 infected in […] after 48 hrs by SYBR Green I-based fluorescence method; assay type: functional, organism-based
[15] = Plasma concentration in Plasmodium chabaudi ASS infected NIH mouse at 100 mg/kg, po qd measured 6 hrs after post last dose on day 3; assay type: ADME, organism-based; design: dose 100 mg/kg, route oral; outline: as §2
[16] = system: Plasmodium falciparum; assay: Antimalarial activity against chloroquine and pyrimethamine-resistant Plasmodium falciparum Dd2 infected in […] after 48 hrs by SYBR Green I-based fluorescence method; assay type: functional
[17] = system: Plasmepsin IV (Plasmodium falciparum); assay: Inhibition of Plasmodium falciparum plasmepsin-4 after 60 mins by fluorescence assay

Sequence of Plasmepsin II (Plasmodium falciparum) (P46925 125-453 limits assumed): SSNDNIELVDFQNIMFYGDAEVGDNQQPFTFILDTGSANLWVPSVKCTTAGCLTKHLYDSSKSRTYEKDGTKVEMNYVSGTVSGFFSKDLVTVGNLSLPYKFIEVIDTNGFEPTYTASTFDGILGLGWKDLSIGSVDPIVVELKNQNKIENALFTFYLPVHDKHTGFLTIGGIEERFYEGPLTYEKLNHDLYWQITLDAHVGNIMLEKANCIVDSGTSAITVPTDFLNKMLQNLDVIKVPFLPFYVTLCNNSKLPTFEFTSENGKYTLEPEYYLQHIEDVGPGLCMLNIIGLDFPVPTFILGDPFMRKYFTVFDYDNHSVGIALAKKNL

SMILES: COc1ccc(C2(c3ccc(OC)cc3)NC(=S)N(C3CCCCC3)C2=O)cc1
inhibition [1]: inactive
inhibition [2]: inactive

IC50 [2]: 0.533 µM
SMILES: Cc1cccc(C2(c3cccc(C)c3)NC(=N)N(C3CCCCC3)C2=O)c1

IC50 [2]: 0.533 µM
SMILES: COc1ccc(C2(c3ccccc3)NC(=N)N(C3CCCCC3)C2=O)cc1 (racemic)

IC50 [2]: 100 µM
SMILES: COc1ccc(C2(c3ccc(OC)cc3)NC(=N)N(c3ccccc3)C2=O)cc1

IC50 [2]: 7.92 µM
SMILES: COc1ccc(C2(c3ccc(OC)cc3)NC(=N)N(C)C2=O)cc1

IC50 [2]: 14.8 µM
SMILES: COc1ccc(C2(c3ccc(OC)cc3)NC(=N)N(C3CCC(O)CC3)C2=O)cc1 (stereo unspecified)

IC50 [2]: 2.38 µM
SMILES: COc1ccc(C2(c3ccc(OC)cc3)NC(=N)N(CCc3ccccc3)C2=O)cc1

IC50 [2]: 3.95 µM
SMILES: CCN1C(=N)NC(c2ccc(OC)cc2)(c2ccc(OC)cc2)C1=O

inhibition [3]: inactive
IC50 [2]: 0.768 µM
SMILES: COc1cccc(C2(c3cccc(OC)c3)NC(=N)N(C3CCCCC3)C2=O)c1

SMILES: CCN(CC)CCCC(C)Nc1ccnc2cc(Cl)ccc12 (stereo unspecified) [CHLOROQUINE]
inhibition in vivo at 4.5 mg/kg [4]: 100%

SMILES: COc1ccc(C2(c3ccc(OC)cc3)NC(=N)N(CC3CCOCC3)C2=O)cc1
inhibition (INH) [5]: Not Active
inhibition in vivo at 100 mg/kg [6]: 41%
Activity [7]: Toxic
inhibition (INH) [8]: Not Active
inhibition (INH) [9]: Active
inhibition (INH) [10]: Not Active
concentration at 1 h [11]: 10400 ng/mL
inhibition (INH) [12]: Not Active
concentration at 24 h [13]: 123 ng/mL
inhibition [14]: Active
concentration at 6 h [15]: 3030 ng/mL
IC50 [2]: 0.463 µM
inhibition [16]: Active

IC50 [2]: 0.722 µM
SMILES: COc1ccc(C2(c3ccc(OC)cc3)NC(=N)N(C3CCC3)C2=O)cc1

IC50 [2]: 0.244 µM
SMILES: CCC(CN1C(=N)NC(c2ccc(OC)cc2)(c2ccc(OC)cc2)C1=O)c1ccccc1 (stereo unspecified)

IC50 [2]: > 5 µM
SMILES: COc1ccc(C2(c3ccc(OC)cc3)NC(=N)N(C3CCNCC3)C2=O)cc1

IC50 [2]: 1.06 µM
SMILES: N=C1NC(c2cccc(Cl)c2)(c2cccc(Cl)c2)C(=O)N1C1CCCCC1

IC50 [2]: 1.07 µM
SMILES: N=C1NC(c2ccc(Cl)cc2)(c2ccc(Cl)cc2)C(=O)N1C1CCCCC1

IC50 [2]: 2.2 µM
SMILES: N=C1NC(c2ccc(OC(F)(F)F)cc2)(c2ccc(OC(F)(F)F)cc2)C(=O)N1C1CCCCC1

IC50 [2]: 0.424 µM
SMILES: N=C1NC(c2ccccc2)(c2cccc(Oc3ccccc3)c2)C(=O)N1C1CCCCC1 (racemic)

IC50 [2]: 0.917 µM
SMILES: COc1cccc(C2(c3ccccc3)NC(=N)N(C3CCCCC3)C2=O)c1 (racemic)

SMILES: COc1ccc(C2(c3ccc(OC)cc3)NC(=O)N(C3CCCCC3)C2=O)cc1
inhibition [1]: inactive
inhibition [17]: inactive
inhibition [2]: inactive

IC50 [2]: 0.318 µM
SMILES: COc1cccc(C2(c3cccc(-c4ccncc4)c3)NC(=N)N(C3CCCCC3)C2=O)c1 (racemic)

IC50 [2]: 1.49 µM
SMILES: COc1ccc(C2(c3cccc(-c4ccccc4)c3)NC(=N)N(C3CCCCC3)C2=O)cc1 (racemic)

SMILES: COc1ccc(C2(c3ccc(OC)cc3)NC(=N)N(CC3CCCCC3)C2=O)cc1
inhibition (INH) [5]: Not Active
inhibition in vivo at 100 mg/kg [6]: 73%
Activity [7]: Toxic
inhibition (INH) [8]: Not Active
inhibition (INH) [9]: Active
inhibition (INH) [10]: Not Active
concentration at 1 h [11]: 2520 ng/mL
inhibition (INH) [12]: Not Active
concentration at 24 h [13]: 7 ng/mL
inhibition [14]: Active
concentration at 6 h [15]: 2190 ng/mL
IC50 [2]: 0.383 µM
inhibition [16]: Active

From ChEMBL document CHEMBL3108756, “Evaluation of aminohydantoins as a novel class of antimalarial agents” (ACS Med Chem Lett, 2014)
